XiGFP reactiv: reactivates the inactive X chromosome in mouse fibroblasts. XiGFP mouse fibroblasts, % GFP-positive cells imaging, 3 d; cells co-treated with 5-aza-dC sensitizer; scaled so ellipticine positive control = 100%. AID 743238. 360,000 compounds, 0.055% hits. activation, % at 7.58 µM;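 active means mean normalized replicate activation at least 10% and every replicate at or above 10%; inconclusive means only one of the two criteria met; inactive means mean below 10% and not all replicates reach 10%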;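 further: 0% = median of on-plate neutral control wells and 100% = ellipticine 6 µM median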
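Schedule: 3 d treatment, 15 min room-temperature fixation; system: 68-5-11 XiGFP fibroblast line; buffer or medium: DMEM plus 5-aza-dC sensitizer; control set: ellipticine 6 µM positive control; compound: one concentration, pinned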
F508del corr: CFTR F508del correction in bronchial cells. activity (quench increase), % at 7.58 µM. AID 720511. 350,000 compounds, 0.36% hits. CFBE cells, YFP halide quenching; stimulated with forskolin plus potentiator P3; % fluorescence drop versus neutral controls;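 active means mean added fluorescence quench of at least 8% versus neutral control, with both replicates also reaching 8%; inconclusive means only one of the mean or replicate conditions met; inactive means mean below 8% and not both replicates reaching 8%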;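 further: cells transiently co-express mutant CFTR-F508del with the halide-sensitive YFP; corrector assay measuring rescue of mutant channel to the surface after 24 h compound exposure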
E-selectin induc: induces E-selectin expression in human endothelial cells; activation, % at 7.58 µM; 260,000 compounds, 0.37% hits; AID 686992; P16581; HUVEC E-selectin immunofluorescence imaging; normalized: neutral wells 0, TNF-alpha wells 100;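 active means mean E-selectin-positive cell signal at least 10% of the positive control, reached in at least 60% of replicates, without over 20% cell loss; inconclusive means no rule given, readout overlaps actives, possibly toxicity-flagged; inactive means the rest, including those meeting only one limit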
Target sequence (P16581 whole entry, looked up): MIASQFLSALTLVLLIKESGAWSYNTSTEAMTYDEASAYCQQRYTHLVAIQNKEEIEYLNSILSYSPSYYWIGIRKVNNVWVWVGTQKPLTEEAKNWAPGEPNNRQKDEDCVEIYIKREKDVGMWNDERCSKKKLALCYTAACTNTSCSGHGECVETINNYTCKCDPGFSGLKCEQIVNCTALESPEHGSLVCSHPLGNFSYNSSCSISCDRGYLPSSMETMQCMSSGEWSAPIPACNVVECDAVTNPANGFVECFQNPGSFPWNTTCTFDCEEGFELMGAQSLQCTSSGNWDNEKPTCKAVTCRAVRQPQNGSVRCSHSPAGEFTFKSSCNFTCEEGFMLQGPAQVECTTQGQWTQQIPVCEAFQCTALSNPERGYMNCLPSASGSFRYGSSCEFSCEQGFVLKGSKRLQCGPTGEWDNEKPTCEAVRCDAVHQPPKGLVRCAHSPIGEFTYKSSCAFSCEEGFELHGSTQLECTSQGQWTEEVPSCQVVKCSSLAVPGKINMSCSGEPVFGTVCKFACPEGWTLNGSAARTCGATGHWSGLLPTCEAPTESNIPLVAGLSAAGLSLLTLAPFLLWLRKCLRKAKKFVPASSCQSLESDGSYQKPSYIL
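Test system: HUVEC | Signal: Immunofluorescence imaging | Read-out: Percent E-selectin-positive cells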
* hit, by the source's call; ? = inconclusive; . = no result shown. This is a sample that favours compounds with a hit; in the whole collection about 0.61% have one here.

SMILES	XiGFP reactiv	F508del corr	E-selectin induc
Cc1ccc(S(=O)(=O)N(C)C[C@@H]2OCCCC[C@H](C)Oc3ccc(NS(=O)(=O)c4c(C)noc4C)cc3C(=O)N([C@H](C)CO)C[C@@H]2C)cc1	0	-3	.
CCCNC(=O)N1C[C@H](C)[C@H](OC)CN(C)C(=O)c2cc(NS(C)(=O)=O)ccc2OC[C@@H]1C	0	2	0
COc1ccc(C2CC(c3cccc(F)c3)=NN2c2ccc(S(N)(=O)=O)cc2)cc1 (centres undefined)	0	-3	-1
C[C@@H]1CN([C@H](C)CO)C(=O)c2cc(NS(=O)(=O)c3cn(C)cn3)ccc2O[C@@H]1CN(C)C(=O)Nc1ccc2c(c1)OCO2	0	-1	62*
COc1ccc(-c2ccc(C3[C@H]4CNC[C@@H]3N4Cc3ccc4c(c3)OCO4)cc2)cc1 (some centres undefined)	0	-2	0
COc1cccc(-c2ccc3c(c2)[C@H]2[C@H](CCN2C(=O)CN2CCOCC2)[C@H](CO)N3)c1	0	1	0
C[C@H]1CN([C@@H](C)CO)C(=O)c2cc(NS(=O)(=O)c3ccc(F)cc3)ccc2O[C@@H]1CN(C)C(=O)Nc1cccc2ccccc12	0	1	0
Cn1cc(C(=O)OCC2CCN(CCNS(C)(=O)=O)CC2)c2ccccc21	0	16*	1
Cc1ccc(C(=O)N(Cc2nnc(-c3ccc(Cl)cc3)o2)C2CC2)o1	0	1	59*
C[C@@H]1CN([C@@H](C)CO)C(=O)c2cc(C#Cc3cccnc3)cnc2O[C@@H]1CN(C)Cc1ccncc1	0	3	-1
CCc1nc(N)nc(N)c1-c1ccc(Cl)c(N=[N+]=[N-])c1	1	-5	0
C[C@H](CO)N1C[C@H](C)[C@@H](CN(C)C(=O)Nc2ccc(F)cc2)OCCCC[C@H](C)Oc2ccc(NC(=O)Nc3ccc4c(c3)OCO4)cc2C1=O	0	-4	0
C/C=C/c1ccc2c(c1)O[C@@H](CN(C)C(=O)Nc1cccc(F)c1)[C@H](C)CN([C@H](C)CO)S2(=O)=O	0	8.5*	0
COc1ccccc1NS(=O)(=O)c1cc(C(=O)N2CCCCCC2)ccc1C	0	18*	-2
C[C@H](CO)N1C[C@H](C)[C@@H](CN(C)C(=O)CC2CC2)Oc2cc(C#C[C@@H](C)O)ccc2S1(=O)=O	-1	0	0
O=C(CSc1nnc(-c2cccnc2)s1)Nc1ccccc1	.	0	.
COc1ccc(S(=O)(=O)N(C)C[C@H]2Oc3ccc(NS(=O)(=O)c4c(C)noc4C)cc3C(=O)N([C@H](C)CO)C[C@@H]2C)cc1	-1	-2	1
C[C@H](CO)N1C[C@H](C)[C@H](CN(C)C(=O)NC2CCCCC2)OCCCC[C@H](C)Oc2ccc(NC(=O)Nc3cccc4ccccc34)cc2C1=O	0	-1	0
O=C1NC(=O)C2(COC(c3cccc([N+](=O)[O-])c3)OC2)S1 (centres undefined)	0	1	533*
CCOc1ccc2ncc(S(=O)(=O)c3ccc(C)cc3)c(N3CCC4(CC3)OCCO4)c2c1	1	.	140*
CC(=O)CSc1nnc2cc(C)c3ccccc3n12	0	0	0
COc1ccc(S(=O)(=O)Nc2ccc3c(c2)C(=O)N([C@H](C)CO)C[C@@H](C)[C@@H](CN(C)Cc2ccc(Oc4ccccc4)cc2)O3)cc1	5	7	0
C=CC1c2cc(OC)c(OC)cc2CC(C)N1Cc1ccc(OC)cc1 (centres undefined)	.	18*	.
COCCCNC(=O)CSc1nc2c(sc(=S)n2-c2cc(Cl)ccc2OC)c(=O)[nH]1	0	2	46*
O=C(C[C@H]1CC[C@@H]2[C@H](COC[C@@H](O)CN2C(=O)C2CCCC2)O1)NCc1ccncc1	0	3	0
SMILES	XiGFP reactiv	F508del corr	E-selectin induc
CC(C)NC(=O)Nc1ccc2c(c1)C(=O)N(C)[C@@H]1CC[C@@H](CC(=O)NCC(F)(F)F)O[C@@H]1CO2	0	2	105*
Brc1cnc2nc(SCc3nc4ccccc4[nH]3)[nH]c2c1	0	1	53*
COc1ccc(OC)c(Nc2nc(-c3sc(NC(=O)CC(C)C)nc3C)cs2)c1	0	0	0
CC(C)(C)[S@](=O)N1Cc2cc(C(=O)N[C@H]3CCN(Cc4ccccc4)C3)nc(-c3cccc(-c4ccncc4)c3)c2[C@@H]1CCO	0	-1	62*
COc1ccc(-c2ccc3c(c2)[C@@H]2[C@@H](CCN2S(=O)(=O)c2ccc(OC)cc2)[C@H](CO)N3)cc1	0	4	1
C[C@@H]1CN([C@H](C)CO)C(=O)c2cc(NC(=O)CCCN(C)C)ccc2O[C@@H](C)CCCCO[C@@H]1CN(C)Cc1ccccc1	0	0	0
O=C(c1ccccc1F)N1CC[C@@H]2[C@H](CO)Nc3ccc(Br)cc3[C@@H]21	0	12*	0
O=c1[nH]c2ccccc2nc1-c1ccccc1	0	0	1
CCCC(=O)Nc1ccc2c(c1)C(=O)N(C)C[C@@H](OC)[C@H](C)CN(CC1CCOCC1)[C@@H](C)CO2	0	0	0
COc1ccc2c3c([nH]c2c1)[C@@H](CO)N(S(C)(=O)=O)CC31CCN(C(=O)c2ccncc2)CC1	0	-1	0
CO[C@H]1CN(C)C(=O)c2cc(NC(=O)C3CC3)ccc2OC[C@@H](C)N(Cc2nccs2)C[C@H]1C	-1	1	0
COCCNC(=O)C1CCCN(C(=O)c2cc(-c3cccs3)oc2C)CC1 (centres undefined)	0	13*	0
CC=Cc1ccc2n(c1=O)C[C@H]1[C@H](CO)[C@@H](C(=O)OC)N(CCc3ccccc3)[C@@H]21 (mixture of isomers)	0	.	0
COc1ccccc1N1CCN(C(=O)c2cn(Cc3ccccc3)nc2-c2cccnc2)CC1	0	2	0
O=C(Nc1ccccc1N1CCCCC1)C1=COCCO1	0	-2	35*
C[C@@H]1CN([C@@H](C)CO)C(=O)c2cc(-c3cccc(F)c3)cnc2O[C@@H]1CN(C)CC1CCOCC1	0	-2	1
C/C=C/c1ccc2c(c1)O[C@H](CN(C)C(=O)CC)[C@@H](C)CN([C@H](C)CO)S2(=O)=O	0	3	74*
COc1ccc(C(=O)c2cc3ccc(O)cc3oc2=O)cc1	.	-3	.
C[C@@H]1CCCCO[C@H](CN(C)S(=O)(=O)c2cn(C)cn2)[C@H](C)CN([C@@H](C)CO)C(=O)c2cc(NS(=O)(=O)c3ccccc3)ccc2O1	0	-1	0
COCCNC(=O)C[C@@H]1C[C@H]2c3cc(NC(=O)NC4CCCC4)ccc3O[C@H]2[C@H](CO)O1	0	0	0
C[C@@H]1CN([C@@H](C)CO)C(=O)c2cc(C#CCN(C)C)cnc2O[C@H]1CN(C)S(C)(=O)=O	-1	0	-1
C[C@@H]1CN([C@@H](C)CO)C(=O)c2cc(NC(=O)CCCCCC(=O)Nc3ccccc3N)ccc2O[C@@H]1CN(C)C(=O)Nc1ccc2c(c1)OCO2	0	0	22
Cc1cc2cc(CNC(=O)Nc3cccc(Cl)c3)ccc2n1C	0	-2	33*
C[C@@H]1CCCCO[C@@H](CN(C)Cc2ccc(C(=O)Nc3ccccc3N)cc2)[C@@H](C)CN([C@H](C)CO)C(=O)c2cc(NC(=O)c3ccncc3)ccc2O1	-1	-1	0
C[C@H](CO)N1C[C@H](C)[C@@H](CN(C)S(=O)(=O)c2ccc(Cl)cc2)Oc2ccc(NC(=O)NC3CCCCC3)cc2C1=O	0	-3	13
CC(=O)N(c1ccccc1C)C1CCCC1	0	-3	.
CCS(=O)(=O)N1CC(=O)N2[C@H](CO)[C@@H](c3ccc(C#CCC(C)C)cc3)[C@@H]2C1	0	11*	0
C[C@H](CO)N1C[C@H](C)[C@@H](CN(C)S(C)(=O)=O)Oc2ccc(NC(=O)C3CCCCC3)cc2C1=O	0	-1	-12
C[C@H]1CN([C@@H](C)CO)C(=O)c2cc(C3=CCCC3)cnc2O[C@@H]1CN(C)C(=O)c1ccccn1	-1	-2	-1
Cc1ccc(CNC(=O)CS(=O)(=O)Cc2nc(-c3ccccc3F)oc2C)cc1	0	-1	.

Assay outcomes as filed in PubChem BioAssay.
